Results pooled from the literature.
Protocols differ between the studies behind these lines.
Target: Ephrin type-A receptor 4 (EPHA4, Homo sapiens, UniProt P54764)

SMILES | observed | mode | technique | tested at | quantity | value
O=C(Nc1cnn(-c2csc(C(=O)NC3COC3)c2)c1)Nc1c(F)cccc1Cl | enzyme activity | inhibitor |  | 5 µM | remaining activity | 89.1%
FC(F)c1nc2ccccc2n1-c1nc(N2CCOCC2)nc(N2CCOCC2)n1 | enzyme activity | inhibitor |  | 10 µM | remaining activity | 87%
Cc1cc(NC(=O)c2cccc3cc(-c4cccc5[nH]nc(N)c45)ccc23)ccc1F | enzyme activity | inhibitor |  | 0.1 µM | activity vs control | 73%
CC(C)(C)c1nc2c(s1)c1nc(N)ncc1c1ccc(NS(=O)(=O)c3c(F)cccc3F)c(F)c12 | enzyme activity | inhibitor | radiometric | 1 µM | remaining activity | 99%
COc1cc(Nc2cnc(C#N)c(O[C@H](C)CN(C)C)n2)ncc1-c1cnn(C)c1 | enzyme activity | inhibitor | radiometric | 1 µM | remaining activity | 73%
Cc1ccc(NC(=O)c2ccc(C)c(C(F)(F)F)c2)cc1C#Cc1nn(C2CCC(O)CC2)c2ncnc(N)c12 (centres unmarked) | cell-free assay |  |  | 10 µM | remaining signal | -2%
Cc1ccc(C(=O)NCc2ccsc2)cc1C#Cc1cn(C(C)C)c2ncnc(N)c12 | enzyme activity | inhibitor |  | 1 µM | activity vs control | 6%
CN1CC(Oc2cnc(C#N)cc2-c2ccn3nc(NC(=O)C4CC4)cc3c2)C1 | enzyme activity | inhibitor |  | 1 µM | inhibition | 11%
CCCS(=O)(=O)Nc1ccc(F)c(C(=O)c2c[nH]c3ncc(-c4ccc(Cl)cc4)cc23)c1F | enzyme activity | inhibitor |  | 1 µM | inhibition | < 10%
O=C(NCc1ncc(C(F)(F)F)cc1Cl)c1ccc2c(c1)C1(CCS(=O)(=O)CC1)[C@@H](C1CC1)N2S(=O)(=O)c1ccc(F)cc1 | cell-free assay |  | competition with immobilised ligand | 1 µM | remaining binding | 97%
O=C(Nc1cnn(-c2csc(C(=O)NC3COC3)c2)c1)Nc1ccccc1Cl | enzyme activity | inhibitor |  | 5 µM | remaining activity | 100%
CCCCN(CCCC)C(=O)CN1C[C@@H](c2cc(OC)c3c(c2)OCO3)[C@H](C(=O)O)[C@H]1CC(C)(C)CCC | cell-free assay |  | competition with immobilised ligand | 1 µM | remaining binding | 95.7%
COc1cc2ncnc(Nc3ccc(Oc4ccccc4)cc3C)c2cc1OC | enzyme activity | inhibitor |  | 1 µM | inhibition | 10%
CCN(CC)CCNC(=O)c1c(C)[nH]c(/C=C2\C(=O)Nc3ccc(F)cc32)c1C | enzyme activity | inhibitor |  | 10 µM | inhibition | 46%
Cn1nc(C(F)(F)F)cc1-c1cnc(N2CCc3cc(S(=O)(=O)Nc4c(F)cc(Cl)cc4F)cc(N4CCCC4=O)c32)nc1 | cell-free assay |  | competition with immobilised ligand | 1 µM | remaining binding | 97%
CNC(=O)c1cc(Oc2ccc(NC(=O)Nc3ccc(Cl)c(C(F)(F)F)c3)cc2)ccn1 | enzyme activity | inhibitor |  | 10 µM | inhibition | 56%
N#CC1(c2ccccn2)CCN(Cc2cc(C(=O)N3CCCC3)c(=O)n3ccccc23)CC1 | cell-free assay |  | competition with immobilised ligand | 1 µM | remaining binding | 89%
Cc1ccc(Nc2nccc(N(C)c3ccc4c(C)n(C)nc4c3)n2)cc1S(N)(=O)=O | enzyme activity | inhibitor |  | 10 µM | inhibition | 28%
CCS(=O)(=O)c1cc2cc(C[C@](O)(CC(C)(C)c3ccc(F)cc3C(N)=O)C(F)(F)F)[nH]c2cn1 | cell-free assay |  | competition with immobilised ligand | 1 µM | remaining binding | 100%
O=C1NC(=O)c2cc(Nc3ccc(F)cc3)c(Nc3ccc(F)cc3)cc21 | cell-free assay |  |  | 0.5 µM | remaining signal | 94%
Cc1noc([C@H]2C[C@@H](c3ccc(C(F)(F)F)cc3)CN(C(=O)N3CCS(=O)(=O)C3)C2)n1 | cell-free assay |  | competition with immobilised ligand | 1 µM | remaining binding | 100%
Nc1ncnc2occ(-c3ccc(NC(=O)Nc4cc(C(F)(F)F)ccc4F)cc3)c12 | cell-free assay |  |  | 20 µM | remaining signal | 0%
O=C(NCCCC1CCCCC1)c1ccc(CNC(=O)c2cnn(-c3ccccc3)c2C(F)(F)F)cc1 | cell-free assay |  | competition with immobilised ligand | 0.1 µM | remaining binding | 70%
O=C1Nc2ccc(Cl)cc2C1=Cc1cc(Cl)c(O)c(Cl)c1 | cell-free assay |  |  | 0.5 µM | remaining signal | 93.1%
Nc1c(C(=O)NCc2ccc(C(=O)NCCCC3CCCCC3)cc2)cnn1-c1ccccc1 | cell-free assay |  | competition with immobilised ligand | 0.1 µM | remaining binding | 100%
COc1cc(/C=C/C(=O)CC(=O)/C=C/c2ccc(O)c(OC)c2)ccc1O | enzyme activity | inhibitor |  | 1 µM | activity vs control | 118%
